From PubChem BioAssay
OXTR potentiator: potentiators of human oxytocin receptor; actives 0.061% (n = 320,000); CHO-OTR cells, Fluo-8 calcium fluorescence, potentiator mode; 0% = oxytocin EC15, 100% = EC100; activation, % at 3 µM;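 active = activation above that plate's cutoff, the mean activation of tested compounds plus 3 SD, cut at about 6.6% in these data, passing the limit was not always enough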;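 also: 100% uses oxytocin at 75 nM as the full agonist control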
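Material: human OTR in CHO cells. Compound: 3.0 µM, one dose. Timing: compound 6 min at room temperature before oxytocin, 100 s read. Evaluation: % activation of max/min ratio relative to oxytocin controls. Replication: single well per compound, singlicate. Signal: Fluo-8 calcium dye fluorescence.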
CHO parental Ca: signal in parental CHO cells, OX1R antagonist counter-screen. parental CHO-K1, ATP-induced calcium, Fluo-8 fluorescence. inhibition, % at 5.6 µM. actives 0.63% (n = 330,000). AID 463079;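 active = inhibition above that plate's mean sample inhibition plus 3 SD, cut at about 26% in these data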;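 also: 0% = ATP-challenged DMSO wells and 100% = DMSO wells without ATP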
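material = parental CHO cells | also added = ATP as calcium-mobilizing challenge | dosing = single point at 5.6 µM | detection = intracellular calcium via Fluo-8 no-wash fluorescent dye | read-out = % inhibition | benchmarks = low control ATP plus DMSO, high control DMSO only | repeats = one well per compound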
OXTR ag: activates the human oxytocin receptor; CHO-OTR cells, Fluo-8 calcium fluorescence; normalized: DMSO 0%, oxytocin 100%; activation, % at 3 µM; actives 0.32% (n = 320,000); AID 2435;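 active = activation above the mean of all tested compounds plus 3 SD, cutoff set per screening run, cut at about 20% in these data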;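 also: peak over basal fluorescence ratio from a 100 s FLIPR kinetic read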
V1R ag counter: V1a receptor agonism, counter-screen for OXTR agonists | P37288 | CHO-V1R cells, Fluo-8 calcium fluorescence, agonist mode; 0% DMSO, 100% 3 nM vasopressin | activation, % at 3 µM | actives 0.25% (n = 320,000);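 active = activation above the mean activation of all tested compounds plus 3 SD, per screening run, cut at about 20% in these data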;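 also: signal is peak over basal fluorescence ratio across a 100 second FLIPR read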
OX1R antag-1: blocks the human orexin 1 receptor; CHO/OX1R cells, Fluo-8 calcium fluorescence, orexin A; AID 434989; inhibition, % at 5 µM; actives 0.43% (n = 330,000);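 active = inhibition above its plate's threshold, mean inhibition of all tested compounds on the plate plus 3 SD, cut at about 37% in these data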;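 also: 0% = orexin A challenge wells and 100% = SB-334867-A antagonist wells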
Target sequence (O43613 whole entry, looked up): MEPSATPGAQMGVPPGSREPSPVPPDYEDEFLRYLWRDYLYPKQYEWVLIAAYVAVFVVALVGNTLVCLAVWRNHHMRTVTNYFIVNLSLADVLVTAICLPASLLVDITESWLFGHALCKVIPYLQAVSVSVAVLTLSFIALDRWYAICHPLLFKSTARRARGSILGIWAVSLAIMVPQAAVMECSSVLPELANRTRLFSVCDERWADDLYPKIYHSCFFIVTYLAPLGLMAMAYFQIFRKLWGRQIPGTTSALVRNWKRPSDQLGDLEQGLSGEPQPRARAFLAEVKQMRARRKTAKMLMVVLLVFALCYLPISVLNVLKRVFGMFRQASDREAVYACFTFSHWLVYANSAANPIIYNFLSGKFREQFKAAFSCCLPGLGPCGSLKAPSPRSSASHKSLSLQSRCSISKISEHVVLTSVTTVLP
OX1R antag-2: antagonists of human orexin 1 receptor (OX1R); O43613; OX1R-expressing cells, FRET antagonist read-out; inhibition, % at 6.6 µM; actives 1.8% (n = 330,000); in the data active = inhibition mostly above about 38%, no sharp cut-off; inactive = mostly below about 40%;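 also: 0% = agonist challenge alone and 100% = reference antagonist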
OXTR agonist cf: human OXTR agonism, confirmation. actives 20% (n = 390). CHO-OTR cells, Fluo-8 calcium fluorescence, agonist. activation, % at 3 µM. AID 434963. shares compounds with OXTR ag;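 active = mean activation above about 20% derived from the earlier single-dose screen, limit read from the data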;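 also: peak over minimum fluorescence ratio per well during a 100 second FLIPR read; 0% = DMSO alone and 100% = oxytocin high control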
V1aR counter 3x: counter-screen for oxytocin receptor agonists: V1a receptor agonists. CHO-V1R cells, Fluo-8 calcium fluorescence, agonist. actives 10% (n = 390). shares compounds with OXTR ag. activation, % at 3 µM;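 active = mean activation over triplicate exceeds the hit threshold set in the earlier primary screen, cut at about 20% in these data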;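 also: peak over basal fluorescence ratio within a 100 second read; 0% = DMSO alone and 100% = 3 nM vasopressin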
An asterisk follows results filed as active; nt = not tested or not shown; ! = not confirmed by another sample. Rows were chosen to be rich in hits. Some 2.7% of all compounds tested hit in one or more screens of this group.

SMILES | OXTR potentiator | CHO parental Ca | OXTR ag | V1R ag counter | OX1R antag-1 | OX1R antag-2 | OXTR agonist cf | V1aR counter 3x
CCOc1cc(CNC2CCCC2)cc(Cl)c1OCc1ccc(F)cc1 | -12.4 | 11.6 | 20.9* | 10.0 | 6.1 | 19.7 | 6.2 | 3.9
FC(F)(F)c1cccc(-c2nc3nc(Cl)c(Cl)nc3[nH]2)c1 | -25.2 | 38.4* | 22.3* | 10.8 | -11.1 | 40.0* | 13.6 | 10.0
CCC(=O)Nc1cc2c3c(c1)CCN3C(=O)CC2 | -3.2 | 1.1 | 0.0 | -1.0 | -7.2 | 0.0 | nt | nt
O=C(NCCCNC(=O)c1c(Cl)cccc1Cl)c1c(Cl)cccc1Cl | 5.7 | -5.7 | 0.1 | 2.0 | -2.7 | 14.1 | nt | nt
Cc1nc(SCC(=O)N(C)C2CCS(=O)(=O)C2)c(C#N)c(C)c1C (configuration not stated) | -4.5 | -9.7 | 0.1 | 0.2 | -15.1 | 5.6 | nt | nt
COc1ccc(CNCCC(c2ccccc2)c2ccc3c(c2)OCO3)cc1 (configuration not stated) | -9.6 | 10.4 | 22.2* | 15.6 | 11.1 | 0.7 | 15.6 | 14.1
CC(C)(C)NC(=O)c1cccc2c1C(=O)c1ccccc1-2 | 4.0 | -15.3 | -3.3 | -1.6 | -20.9 | 14.4 | nt | nt
Cc1ccc(C(=O)OCc2nc3ccsc3c(=O)[nH]2)o1 | 2.3 | -25.6 | 0.2 | 0.9 | -14.2 | 7.0 | nt | nt
Cc1cc(Cl)ccc1N=c1ssnc1Cl | -9.4 | -2.0 | 21.2* | 9.9 | -6.3 | 26.2 | 21.3* | 15.6
O=c1/c(=C/c2ccccn2)sc2nc3ccccc3n12 | 0.4 | 1.2 | 0.6 | 0.6 | -9.3 | 13.4 | nt | nt
Cc1cc(C)c2nc(N(CCCN(C)C)C(=O)c3ccc4c(c3)OCCO4)sc2c1 | -17.1 | 7.6 | 20.5* | 3.8 | -6.1 | 10.3 | 5.6 | 4.1
CNC(=S)N(CCc1c(C)[nH]c2ccccc12)Cc1cccnc1 | -10.1 | -3.1 | 13.0 | 5.5 | 10.2 | 0.3 | nt | nt
C1=C(CCNc2ncnc3c2[nH]c2ccccc23)CCCC1 | -7.7 | 68.9* | 20.8* | 7.5 | 16.3 | 45.6 | 16.1 | 14.4
C=CCN1C(=O)C(Cc2ccccc2Cl)SC1=Nc1ccc(C(=O)O)cc1 (configuration not stated) | -11.7 | -4.7 | 21.5* | 9.9 | -1.4 | 24.0 | 8.2 | 7.6
CC(C)CN1Cc2ccccc2Oc2cc(Br)ccc2S1(=O)=O | nt | -39.2 | nt | nt | -37.8 | 22.6 | nt | nt
CC(C)(C)CC(C)(C)NCC(O)COc1ccc2c(c1)CCC2 (configuration not stated) | -11.4 | -23.4 | 20.9* | 14.9 | -28.6 | 8.1 | 5.5 | 3.6
O=C(NCc1ccccc1)C1CCCN(S(=O)(=O)c2cccc3nonc23)C1 (configuration not stated) | -7.2 | -9.6 | 1.0 | 1.8 | -29.7 | 54.6 | nt | nt
O=S(=O)(Nc1ccccc1Cl)c1ccc(NS(=O)(=O)c2cccs2)cc1 | -14.3 | 1.0 | 7.1 | 5.8 | -5.3 | 7.8 | nt | nt
CCCCNC(=O)c1ccc(N2CCOCC2)c(NS(=O)(=O)c2ccc(OC)cc2)c1 | -8.8 | -9.9 | 0.1 | -0.4 | -20.8 | 10.2 | nt | nt
CCOc1ccc(/C=C/C2=Cc3c(sc(NC(=O)CSc4n[nH]c(N)n4)c3C#N)C(C)(C)C2)cc1 | 2.3 | -0.4 | 26.5* | 9.3 | -12.7 | 10.1 | 12.5 | 6.5
Cc1ccc(OCCNc2cc(N3CCN(CCO)CC3)ccc2[N+](=O)[O-])cc1C | -10.2 | 3.7 | 22.7* | 12.8 | -1.3 | 15.4 | 4.4 | 0.8
CC1(C)CC(NS(=O)(=O)c2ccc(S(N)(=O)=O)cc2)CC(C)(C)N1 | -1.9 | 2.5 | 1.3 | 2.3 | -3.2 | -0.6 | nt | nt
Cc1cc(C)nc(/N=C(\N)Nc2ccc(-c3ccccc3)cc2)n1 | -17.3 | 24.3 | 22.6* | 15.6 | 2.0 | 14.9 | 13.8 | 17.6
O=[N+]([O-])c1cc([N+](=O)[O-])c(N2CCCCCC2)cc1NCCO | -3.8 | -6.8 | 0.2 | -0.5 | -14.7 | 11.3 | nt | nt
O=C(C1=COCCO1)N1CCN(c2nc3ccc([N+](=O)[O-])cc3s2)CC1 | 1.8 | 19.6 | 3.0 | 2.6 | -8.6 | 15.7 | nt | nt
SMILES | OXTR potentiator | CHO parental Ca | OXTR ag | V1R ag counter | OX1R antag-1 | OX1R antag-2 | OXTR agonist cf | V1aR counter 3x
O=C(Oc1ccc(-c2cn3c(n2)SCC3)cc1)c1ccccc1 | -11.6 | 15.3 | 26.8* | 13.2 | 31.4 | 13.1 | 9.2 | 8.0
COC(=O)c1ccc(NC(=O)Nc2ccc([N+](=O)[O-])cc2)cc1 | -15.9 | 67.3* | 19.7* | 16.3 | 37.1* | 45.4 | 13.8 | 12.0
CCOC(=O)Cn1c(=N)n(CCOc2ccc(OC)cc2)c2ccccc21 | -21.4 | -18.3 | 39.2* | 0.7 | -31.3 | -2.4 | -0.2 | 0.0
COc1cc([C@@H]2CC=C(C(=O)O)[C@H](c3ccccc3F)N2S(=O)(=O)c2ccc(C)cc2)cc(OC)c1OC | 1.1 | -16.5 | -0.1 | -0.5 | 0.3 | 12.8 | nt | nt
O=C(NNC(=O)c1ccccc1Cl)c1ccccc1Cl | 3.0 | -16.2 | 0.0 | 0.3 | -8.2 | 3.6 | nt | nt
CCOC(=O)C(Cc1ccc(O)cc1)NC(=O)CCc1c[nH]c2ccccc12 (configuration not stated) | -21.3 | 9.1 | 23.2* | 17.3 | 9.3 | 0.2 | 18.9 | 3.2
NC(=O)c1c(NC(=O)c2ccncc2)sc2c1CCCCCC2 | -8.2 | -5.9 | 24.2* | 12.6 | -11.8 | 18.7 | 14.4 | 21.1*
CC(C)C(=O)COc1c2occc2cc2ccc(=O)oc12 | 0.1 | -1.7 | -0.8 | 0.8 | -13.0 | 1.4 | nt | nt
Cc1ccc(Oc2ccc(OCC(=O)OC3CCS(=O)(=O)C3)cc2)cc1 (configuration not stated) | -16.1 | 6.5 | 24.9* | 16.4 | 10.8 | 13.3 | 1.8 | 6.5
CS(=O)(=O)N1CCCC(c2nc(-c3ccc(S(=O)(=O)NCc4ccccc4)cc3)no2)C1 (configuration not stated) | -8.9 | 21.0 | 19.7* | 13.1 | -0.4 | 34.5 | 11.8 | 11.1
Oc1ccc(Cl)cc1CNCc1ccc(F)cc1 | -15.7 | -14.4 | 27.6* | 9.3 | -11.7 | 24.8 | 27.5* | 18.6
CCc1ccc(S(=O)(=O)/N=C2\C=CC(=O)c3ccccc32)cc1 | 2.8 | -7.7 | -0.4 | -0.8 | -14.8 | 17.6 | nt | nt
